Laboratory results as given in ChEMBL document CHEMBL4382192, “Discovery of a potent dual ALK and EGFR T790M inhibitor” (Eur J Med Chem, 2017).

What was measured:
[1] = target: Bone morphogenetic protein receptor type-1A (Homo sapiens) (UniProt P36894); test: Binding affinity to wild-type human partial length BMPR1A (Q214 to I532 residues) expressed in bacterial expression system assessed as residual binding level at 1 uM by Kinomescan method relative to control
[2] = target: Calcium/calmodulin-dependent protein kinase type II subunit gamma (Homo sapiens) (UniProt Q13555); test: Binding affinity to wild-type human partial length CAMK2G (R9 to A303 residues) expressed in bacterial expression system assessed as residual binding level at 1 uM by Kinomescan method relative to control
[3] = target: Serine/threonine-protein kinase N2 (Homo sapiens) (UniProt Q16513); test: Binding affinity to wild-type human partial length PKN2 (E634 to C984 residues) expressed in bacterial expression system assessed as residual binding level at 1 uM by Kinomescan method relative to control
[4] = target: Uncharacterized serine/threonine-protein kinase SBK3 (Homo sapiens) (UniProt P0C264); test: Binding affinity to wild-type human partial length SgK110 (L22 to R329 residues) expressed in bacterial expression system assessed as residual binding level at 1 uM by Kinomescan method relative to control
[5] = test system: Receptor-type tyrosine-protein kinase FLT3 (Homo sapiens), P36888 [UNDEFINED MUTATION]; test: Binding affinity to human partial length FLT3 ITD mutant expressed in bacterial expression system assessed as residual binding level at 1 uM by Kinomescan method relative to control
Outline: (§1)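 Kinome-wide selectivity panel run by the KINOMEscan method, with the test compound at a single concentration of 1 μM. Wild-type and mutant kinases were profiled in the same screen.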

[6] = target: Non-receptor tyrosine-protein kinase TYK2 (Homo sapiens) (UniProt P29597); test: Binding affinity to wild-type human partial length TYK2 JH2 pseudokinase domain (G556 to D888 residues) expressed in mammalian expression system assessed as residual binding level at 1 uM by Kinomescan method relative to control
[7] = target: Testis-specific serine/threonine-protein kinase 3 (Homo sapiens) (UniProt Q96PN8); test: Binding affinity to wild-type human full length TSSK3 (M1 to T268 residues) expressed in mammalian expression system assessed as residual binding level at 1 uM by Kinomescan method relative to control
[8] = AUClast in mouse at 10 mg/kg, po; assay type: ADME, organism-based; set-up: dose 10 mg/kg, time 0 - last, route oral; settings: in vivo
[9] = target: Serine/threonine-protein kinase ULK1 (Homo sapiens) (UniProt O75385); test: Binding affinity to wild-type human partial length ULK1 (M1 to T309 residues) expressed in mammalian expression system assessed as residual binding level at 1 uM by Kinomescan method relative to control
[10] = target: STE20-like serine/threonine-protein kinase (Homo sapiens, UniProt Q9H2G2); test: Inhibition of recombinant full length GST-tagged human SLK expressed in baculovirus expression system by LanthaScreen assay
[11] = target: Calcium/calmodulin-dependent protein kinase type II subunit beta (Homo sapiens) (UniProt Q13554); test: Binding affinity to wild-type human partial length CAMK2B (M1 to Q380 residues) expressed in bacterial expression system assessed as residual binding level at 1 uM by Kinomescan method relative to control
[12] = target: Dual specificity testis-specific protein kinase 1 (Homo sapiens) (UniProt Q15569); test: Binding affinity to wild-type human full length TESK1 (R37 to S626 residues) expressed in bacterial expression system assessed as residual binding level at 1 uM by Kinomescan method relative to control
[13] = target: Cyclin-dependent kinase 9 (Homo sapiens) (UniProt P50750); test: Binding affinity to wild-type human full length CDK9 (M1 to F372 residues) expressed in bacterial expression system assessed as residual binding level at 1 uM by Kinomescan method relative to control
Sequence of Cyclin-dependent kinase 9 (Homo sapiens) (P50750 whole entry, the tested form may be a part): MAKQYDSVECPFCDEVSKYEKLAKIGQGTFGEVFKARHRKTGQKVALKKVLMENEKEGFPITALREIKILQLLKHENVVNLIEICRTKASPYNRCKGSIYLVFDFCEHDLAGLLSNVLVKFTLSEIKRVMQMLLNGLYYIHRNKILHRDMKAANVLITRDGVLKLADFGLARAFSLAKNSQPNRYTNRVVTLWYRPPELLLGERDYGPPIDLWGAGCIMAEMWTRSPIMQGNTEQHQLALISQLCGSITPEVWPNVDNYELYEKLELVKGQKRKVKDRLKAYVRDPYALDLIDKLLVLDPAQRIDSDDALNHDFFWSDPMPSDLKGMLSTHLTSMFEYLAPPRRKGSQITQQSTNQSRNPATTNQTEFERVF

[14] = target: Serine/threonine-protein kinase PAK 5 (Homo sapiens) (UniProt Q9P286); test: Binding affinity to wild-type human partial length PAK7 (Y400 to H719 residues) expressed in bacterial expression system assessed as residual binding level at 1 uM by Kinomescan method relative to control
Sequence of Serine/threonine-protein kinase PAK 5 (Homo sapiens) (Q9P286 whole entry, looked up, the tested form may be a part): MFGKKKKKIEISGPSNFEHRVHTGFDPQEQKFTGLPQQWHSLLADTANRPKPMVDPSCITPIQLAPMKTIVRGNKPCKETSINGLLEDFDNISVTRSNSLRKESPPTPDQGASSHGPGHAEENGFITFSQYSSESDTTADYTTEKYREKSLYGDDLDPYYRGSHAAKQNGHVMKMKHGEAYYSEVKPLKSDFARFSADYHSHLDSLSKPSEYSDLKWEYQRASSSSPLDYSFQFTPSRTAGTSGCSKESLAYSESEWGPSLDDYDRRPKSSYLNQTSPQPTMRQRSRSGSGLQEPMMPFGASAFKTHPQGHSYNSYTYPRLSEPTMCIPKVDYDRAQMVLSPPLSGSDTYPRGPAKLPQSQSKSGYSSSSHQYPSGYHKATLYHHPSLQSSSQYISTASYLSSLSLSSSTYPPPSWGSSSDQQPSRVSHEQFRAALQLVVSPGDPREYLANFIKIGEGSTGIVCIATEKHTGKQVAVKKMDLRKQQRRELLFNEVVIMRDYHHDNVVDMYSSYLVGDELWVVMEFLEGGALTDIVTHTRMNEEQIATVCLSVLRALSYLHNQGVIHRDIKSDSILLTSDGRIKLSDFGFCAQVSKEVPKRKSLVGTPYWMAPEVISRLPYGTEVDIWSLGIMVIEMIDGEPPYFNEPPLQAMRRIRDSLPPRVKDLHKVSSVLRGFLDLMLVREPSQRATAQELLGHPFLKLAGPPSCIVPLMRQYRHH

[15] = target: Ankyrin repeat and protein kinase domain-containing protein 1 (Homo sapiens) (UniProt Q8NFD2); test: Binding affinity to wild-type human partial length ANKK1 (M1 to A305 residues) expressed in mammalian expression system assessed as residual binding level at 1 uM by Kinomescan method relative to control
[16] = target: Calcium-dependent protein kinase 1 (Plasmodium falciparum) (UniProt P62344); test: Binding affinity to wild-type Plasmodium falciparum full length CDPK1 (M1 to S524 residues) expressed in mammalian expression system assessed as residual binding level at 1 uM by Kinomescan method relative to control
[17] = target: Ephrin type-A receptor 8 (Homo sapiens) (UniProt P29322); test: Binding affinity to wild-type human partial length EPHA8 (Q608 to C920 residues) expressed in bacterial expression system assessed as residual binding level at 1 uM by Kinomescan method relative to control
[18] = target: Ephrin type-A receptor 2 (Homo sapiens) (UniProt P29317); test: Binding affinity to wild-type human partial length EPHA2 (T593 to V891 residues) expressed in bacterial expression system assessed as residual binding level at 1 uM by Kinomescan method relative to control
Sequence of Ephrin type-A receptor 2 (Homo sapiens) (P29317 whole entry, the tested form may be a part): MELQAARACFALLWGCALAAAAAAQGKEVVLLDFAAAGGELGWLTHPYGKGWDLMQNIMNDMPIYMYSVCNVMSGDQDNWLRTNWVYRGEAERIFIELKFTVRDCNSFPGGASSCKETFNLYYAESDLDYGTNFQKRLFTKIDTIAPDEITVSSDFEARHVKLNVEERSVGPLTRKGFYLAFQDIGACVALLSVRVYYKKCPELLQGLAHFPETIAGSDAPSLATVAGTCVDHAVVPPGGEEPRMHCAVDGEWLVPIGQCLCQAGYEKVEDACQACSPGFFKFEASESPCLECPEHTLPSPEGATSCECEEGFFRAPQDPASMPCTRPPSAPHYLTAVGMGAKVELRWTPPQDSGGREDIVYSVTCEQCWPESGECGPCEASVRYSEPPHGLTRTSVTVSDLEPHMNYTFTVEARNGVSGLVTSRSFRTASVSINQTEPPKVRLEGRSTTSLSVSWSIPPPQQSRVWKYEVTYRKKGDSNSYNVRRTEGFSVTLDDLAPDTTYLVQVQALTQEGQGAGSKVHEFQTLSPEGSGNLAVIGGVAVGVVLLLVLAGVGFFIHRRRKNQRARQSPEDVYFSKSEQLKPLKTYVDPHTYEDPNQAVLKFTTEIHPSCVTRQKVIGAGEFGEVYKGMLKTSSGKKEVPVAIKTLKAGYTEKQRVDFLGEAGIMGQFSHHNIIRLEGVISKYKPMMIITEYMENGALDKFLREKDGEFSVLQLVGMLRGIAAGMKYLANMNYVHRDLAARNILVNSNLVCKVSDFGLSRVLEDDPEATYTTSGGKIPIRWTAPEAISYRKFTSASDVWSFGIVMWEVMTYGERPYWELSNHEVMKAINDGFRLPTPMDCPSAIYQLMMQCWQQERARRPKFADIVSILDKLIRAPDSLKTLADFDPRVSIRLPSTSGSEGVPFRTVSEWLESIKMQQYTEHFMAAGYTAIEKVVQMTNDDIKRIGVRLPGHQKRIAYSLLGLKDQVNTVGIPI

[19] = target: Ribosomal protein S6 kinase alpha-5 (Homo sapiens) (UniProt O75582); test: Binding affinity to wild-type human partial length C-terminal RPS6KA5 kinase domain 2 (V390 to T718 residues) expressed in bacterial expression system assessed as residual binding level at 1 uM by Kinomescan method relative to control
[20] = target: Serine/threonine-protein kinase N1 (Homo sapiens) (UniProt Q16512); test: Binding affinity to wild-type human partial length PKN1 (E598 to C948 residues) expressed in bacterial expression system assessed as residual binding level at 1 uM by Kinomescan method relative to control
[21] = target: Serine/threonine-protein kinase PAK 1 (Homo sapiens) (UniProt Q13153); test: Binding affinity to wild-type human partial length PAK1 (S149 to H545 residues) expressed in bacterial expression system assessed as residual binding level at 1 uM by Kinomescan method relative to control
[22] = target: Serine/threonine-protein kinase SIK1 (Homo sapiens) (UniProt P57059); test: Binding affinity to wild-type human partial length SIK (M1 to Y304 residues) expressed in bacterial expression system assessed as residual binding level at 1 uM by Kinomescan method relative to control
Sequence of Serine/threonine-protein kinase SIK1 (Homo sapiens) (P57059 whole entry, the tested form may be a part): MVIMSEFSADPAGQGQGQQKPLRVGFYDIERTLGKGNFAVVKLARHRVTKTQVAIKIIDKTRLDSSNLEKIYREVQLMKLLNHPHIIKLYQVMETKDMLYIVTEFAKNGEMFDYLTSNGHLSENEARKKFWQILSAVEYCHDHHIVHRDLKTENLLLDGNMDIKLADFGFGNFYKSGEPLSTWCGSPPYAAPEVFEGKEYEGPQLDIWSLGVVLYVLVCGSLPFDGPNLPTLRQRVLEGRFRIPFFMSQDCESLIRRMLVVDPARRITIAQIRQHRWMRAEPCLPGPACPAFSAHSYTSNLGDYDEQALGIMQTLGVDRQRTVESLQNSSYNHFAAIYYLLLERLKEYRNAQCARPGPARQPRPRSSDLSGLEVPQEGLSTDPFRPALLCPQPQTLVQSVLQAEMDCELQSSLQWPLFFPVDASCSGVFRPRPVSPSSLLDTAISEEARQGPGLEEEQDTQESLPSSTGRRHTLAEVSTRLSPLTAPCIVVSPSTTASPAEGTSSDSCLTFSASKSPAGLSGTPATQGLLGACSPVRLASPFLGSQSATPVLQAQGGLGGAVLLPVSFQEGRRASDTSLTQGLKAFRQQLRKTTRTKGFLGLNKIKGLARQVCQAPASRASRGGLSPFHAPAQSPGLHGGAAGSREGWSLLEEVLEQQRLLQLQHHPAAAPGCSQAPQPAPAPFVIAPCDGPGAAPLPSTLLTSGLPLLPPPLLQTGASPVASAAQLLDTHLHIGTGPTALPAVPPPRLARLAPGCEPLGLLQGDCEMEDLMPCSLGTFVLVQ

[23] = test system: Mast/stem cell growth factor receptor Kit (Homo sapiens), P10721 [V559D,T670I]; test: Binding affinity to human partial length KIT V559D/T670I double mutant (Y545 to D952 residues) expressed in bacterial expression system assessed as residual binding level at 1 uM by Kinomescan method relative to control; outline: as §1
Sequence of Mast/stem cell growth factor receptor Kit (Homo sapiens), P10721 [V559D,T670I] (P10721 whole entry V559D/T670I, the tested form may be a part): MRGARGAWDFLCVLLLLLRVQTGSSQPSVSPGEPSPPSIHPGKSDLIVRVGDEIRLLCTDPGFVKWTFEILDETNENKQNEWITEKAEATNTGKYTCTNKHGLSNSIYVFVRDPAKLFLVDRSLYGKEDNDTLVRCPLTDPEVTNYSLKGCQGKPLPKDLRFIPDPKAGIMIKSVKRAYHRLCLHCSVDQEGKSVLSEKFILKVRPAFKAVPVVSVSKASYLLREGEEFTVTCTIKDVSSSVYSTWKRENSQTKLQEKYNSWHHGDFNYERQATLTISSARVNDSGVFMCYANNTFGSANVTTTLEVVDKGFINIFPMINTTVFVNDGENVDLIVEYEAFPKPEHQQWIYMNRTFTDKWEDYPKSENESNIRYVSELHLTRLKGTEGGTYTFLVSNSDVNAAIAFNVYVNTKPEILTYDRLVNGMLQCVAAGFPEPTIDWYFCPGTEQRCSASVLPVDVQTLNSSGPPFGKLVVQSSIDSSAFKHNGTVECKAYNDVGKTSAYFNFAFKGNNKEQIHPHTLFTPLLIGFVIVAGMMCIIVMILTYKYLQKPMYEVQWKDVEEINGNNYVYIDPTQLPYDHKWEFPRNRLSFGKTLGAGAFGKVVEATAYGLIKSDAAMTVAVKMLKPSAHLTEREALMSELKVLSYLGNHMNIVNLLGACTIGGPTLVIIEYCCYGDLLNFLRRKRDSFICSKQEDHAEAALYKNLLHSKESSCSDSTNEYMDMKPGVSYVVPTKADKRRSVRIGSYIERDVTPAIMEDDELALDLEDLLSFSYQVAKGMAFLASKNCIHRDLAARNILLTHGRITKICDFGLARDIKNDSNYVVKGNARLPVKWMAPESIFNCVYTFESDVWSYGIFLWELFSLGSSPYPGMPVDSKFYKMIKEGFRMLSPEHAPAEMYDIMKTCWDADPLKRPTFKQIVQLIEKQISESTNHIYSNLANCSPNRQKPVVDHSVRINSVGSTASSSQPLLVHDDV

[24] = Drug uptake in mouse plasma at 2 mg/kg, iv after 2 hrs; assay type: ADME, organism-based
[25] = test system: Tyrosine-protein kinase ABL1 (Homo sapiens), P00519 [F317I]; test: Binding affinity to human non-phosphorylated ABL1 F317I mutant (S229 to K512 residues) expressed in mammalian expression system assessed as residual binding level at 1 uM by Kinomescan method relative to control; outline: as §1
Sequence of Tyrosine-protein kinase ABL1 (Homo sapiens), P00519 [F317I] (P00519 whole entry F317I, the tested form may be a part): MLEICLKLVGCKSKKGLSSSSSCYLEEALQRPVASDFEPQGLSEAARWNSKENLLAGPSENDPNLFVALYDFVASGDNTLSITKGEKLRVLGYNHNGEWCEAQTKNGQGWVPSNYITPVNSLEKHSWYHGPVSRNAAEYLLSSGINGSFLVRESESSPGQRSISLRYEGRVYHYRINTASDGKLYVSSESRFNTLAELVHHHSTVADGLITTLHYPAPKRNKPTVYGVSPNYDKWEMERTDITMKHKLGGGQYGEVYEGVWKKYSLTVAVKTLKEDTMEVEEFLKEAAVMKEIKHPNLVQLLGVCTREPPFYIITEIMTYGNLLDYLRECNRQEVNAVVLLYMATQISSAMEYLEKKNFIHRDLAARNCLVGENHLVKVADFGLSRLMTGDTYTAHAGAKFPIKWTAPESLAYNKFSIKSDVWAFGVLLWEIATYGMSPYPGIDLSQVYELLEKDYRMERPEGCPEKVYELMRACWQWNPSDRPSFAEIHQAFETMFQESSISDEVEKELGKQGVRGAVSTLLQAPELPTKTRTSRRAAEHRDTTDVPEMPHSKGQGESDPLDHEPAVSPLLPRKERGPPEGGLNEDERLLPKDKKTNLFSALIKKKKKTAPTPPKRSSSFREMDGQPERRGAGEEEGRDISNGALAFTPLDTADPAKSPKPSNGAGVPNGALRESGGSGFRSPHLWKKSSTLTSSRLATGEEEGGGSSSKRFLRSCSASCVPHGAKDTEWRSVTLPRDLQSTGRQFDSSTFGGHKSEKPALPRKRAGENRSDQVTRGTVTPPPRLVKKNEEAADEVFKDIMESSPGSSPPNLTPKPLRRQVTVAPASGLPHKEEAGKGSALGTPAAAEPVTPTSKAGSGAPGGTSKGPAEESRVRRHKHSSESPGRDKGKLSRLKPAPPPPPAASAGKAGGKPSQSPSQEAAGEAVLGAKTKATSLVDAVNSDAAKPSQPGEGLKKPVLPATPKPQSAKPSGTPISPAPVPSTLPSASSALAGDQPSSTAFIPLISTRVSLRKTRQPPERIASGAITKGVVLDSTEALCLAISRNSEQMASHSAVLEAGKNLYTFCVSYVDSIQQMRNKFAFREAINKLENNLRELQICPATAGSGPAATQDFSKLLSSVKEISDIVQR

In the case of `C=CC(=O)Nc1cc(Nc2ncc(Cl)c(Nc3ccccc3S(=O)(=O)C(C)C)n2)c(OC)cc1N(C)CCN(C)C`, the Activity [1] is reported as 65%, the Activity [2] is reported as 26% and the Activity [3] is reported as 70%. For the same compound, the Activity [4] was 23%, the Activity [5] was 7.6% and the Activity [6] was 100%. For the same compound, the Activity [7] was 46%, the AUC(0-t) [8] was 1550 ng·h/mL and the Activity [9] was 0.3%. The IC50 [10] was 58 nM, the Activity [11] was 48% and the Activity [12] was 91%. The Activity [13] was 80%, the Activity [14] was 79% and the Activity [15] was 39%. It also gave an Activity [16] of 93%, an Activity [17] of 97% and an Activity [18] of 75%. For the same compound, the Activity [19] was 64%, the Activity [20] was 41% and the Activity [21] was 65%. It also gave an Activity [22] of 67%, an Activity [23] of 60% and a concentration at 2 h [24] of 100 nM. The Activity [25] was 0.05%.
